An excerpt weighted towards active compounds, which were near 2.9% of everything screened.
NALP1 inh: NALP1 inflammasome inhibitors in reconstituted yeast, colorimetric, S. cerevisiae, triplicate retest. S. cerevisiae NALP1/ASC/caspase-1 growth, X-gal OD620, 72 h. hit rate 0.61% among 280,000. inhibition, % at 10 µM; in the data active means inhibition mostly above about 24%, no sharp cut-off; inactive means mostly below about 32%
Mot1-301 SUMO: yeast Mot1-301 growth rescue at high temperature, primary screen, SUMOylation pathway inhibitor project, S. cerevisiae, ATP luminescence, 38.5C; S. cerevisiae Mot1-301 growth rescue; percent above DMSO median, 100 means doubled; growth rescue, % at 18.8 µM; hit rate 1% among 320,000; AID 2716, 2010;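 active means every valid replicate shows activation above 250% relative to neutral control wells; inactive means the rest, any valid replicate at or below 250%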;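 further: OY570 slx delta 5 strain wells were the positive control but not used for scaling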
FID counter: compounds displacing fluorescent DNA intercalator, primary screen, artefact control for HCV NS3 helicase inhibitor project, biochemical, FID fluorescence; inhibition, % at 7.9 µM; hit rate 0.17% among 290,000; DNA fluorescent intercalator displacement; in the data active means inhibition above about 37%;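 further: 0% = vehicle and 100% = reference compound; higher means more ethidium bromide displaced from hairpin DNA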
VIM-2 inhibitor: VIM-2 metallo-beta-lactamase inhibitors, primary screen, biochemical, epi-absorbance readout, Pseudomonas aeruginosa enzyme; hit rate 0.89% among 290,000; inhibition, % at 5.6 µM; purified VIM-2, nitrocefin hydrolysis, epi-absorbance fluorescence;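 active means inhibition above the mean of all tested compounds plus 3 SD, cutoff set per screening run, cut at about 7.5% in these data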;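 further: red hydrolysis product quenches plate fluorescence so inhibitors raise well fluorescence; 0% = enzyme with DMSO and 100% = DMSO without enzyme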
UBC9 SUMO inh: inhibitors of in vitro SUMOylation cascade, primary screen, biochemical, HTRF, uHTS | SUMO-conjugating enzyme UBC9 (Homo sapiens), P63279 | HTRF SUMOylation assay, SAE1/SAE2 + UBC9 | inhibition, % at 35 µM | hit rate 0.36% among 290,000; in the data active means inhibition above about 50%, passing the limit was not always enough
Target sequence (P63279 whole entry, looked up): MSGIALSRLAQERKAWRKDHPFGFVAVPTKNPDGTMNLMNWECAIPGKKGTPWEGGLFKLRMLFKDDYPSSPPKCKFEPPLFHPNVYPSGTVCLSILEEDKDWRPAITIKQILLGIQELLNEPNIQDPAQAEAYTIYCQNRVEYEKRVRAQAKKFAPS
IMP-1 inh: IMP-1 metallo-beta-lactamase inhibitors, primary screen, biochemical, epi-absorbance readout, Pseudomonas aeruginosa enzyme | metallo-beta-lactamase IMP-1 (Pseudomonas aeruginosa) | purified IMP-1, nitrocefin hydrolysis, epi-absorbance fluorescence | inhibition, % at 5.6 µM | hit rate 0.45% among 290,000 | AID 1556, 2009;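 active means inhibition above the mean plus 3 SD of all compounds in the same screening run, cut at about 4.5% in these data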;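 further: 0% = IMP-1 with DMSO and 100% = DMSO wells lacking enzyme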
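System: purified recombinant IMP-1 beta-lactamase. Medium: Zinc- and detergent-supplemented HEPES buffer, pH 7.1. Compound: one 5.6 µM dose […]. Schedule: 15 min preincubation plus 25 min reaction at 25 °C. Technique: Epi-absorbance fluorescence, 480 nm excitation, 530 nm emission.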
VIM-2 inh confirm: P. aeruginosa VIM-2 enzyme inhibition – biochemical, epi-absorbance, HTS, confirmation. shares compounds with IMP-1 inh. purified VIM-2 enzyme, nitrocefin absorbance. inhibition, % at 5.6 µM. hit rate 73% among 200. AID 1860, 2009; in the data active means inhibition above about 8%;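 further: 0% = enzyme with vehicle and 100% = no enzyme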
TEM-1 counter: Serine beta-lactamase TEM-1 inhibition, biochemical epi-absorbance counter-screen for IMP-1/VIM-2 inhibitor program. shares compounds with IMP-1 inh. TEM-1 beta-lactamase, nitrocefin absorbance inhibition. inhibition, % at 5.6 µM. hit rate 50% among 200. AID 2184, 2009; in the data active means inhibition above about 0.66%
Target sequence (P62593 whole entry, looked up): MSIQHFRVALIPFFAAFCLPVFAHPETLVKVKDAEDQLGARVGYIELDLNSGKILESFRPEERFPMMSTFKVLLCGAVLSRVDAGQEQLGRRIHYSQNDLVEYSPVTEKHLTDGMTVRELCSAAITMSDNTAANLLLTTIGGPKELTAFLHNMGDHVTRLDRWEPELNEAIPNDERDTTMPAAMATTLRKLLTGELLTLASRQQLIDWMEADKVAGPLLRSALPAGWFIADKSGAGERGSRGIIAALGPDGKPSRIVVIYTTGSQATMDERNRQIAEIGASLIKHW
IMP-1 inh conf: IMP-1 metallo-beta-lactamase inhibitors, confirmation, biochemical, epi-absorbance, hits shared with VIM-2 screen; hit rate 60% among 200; purified IMP-1 enzyme, absorbance substrate hydrolysis; shares compounds with IMP-1 inh; AID 2189, 2009; inhibition, % at 5.6 µM; in the data active means inhibition above about 4.9%;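 further: 0% = enzyme with vehicle and 100% = vehicle without enzyme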
Starred values were filed as active, the others as inactive.

For C/C(=N\OCC(=O)NC12CC3CC(CC(C3)C1)C2)c1cc2ccccc2o1 the results were NALP1 inh 28, Mot1-301 SUMO -7, FID counter -22, VIM-2 inhibitor -2, UBC9 SUMO inh -27 and IMP-1 inh 0.
`CC(=O)N(c1cccc(C)c1)C1SC(=O)N(c2ccccc2)C1=O` (centres undefined) gave NALP1 inh 3, Mot1-301 SUMO -12, FID counter -12, VIM-2 inhibitor 8.3*, UBC9 SUMO inh 6, IMP-1 inh 12*, VIM-2 inh confirm 9.0*, TEM-1 counter -5 and IMP-1 inh conf 18*.
CC(NC(=O)c1cccs1)C(S)c1ccccc1 (centres undefined) was read as NALP1 inh 2, Mot1-301 SUMO 5, FID counter -14, VIM-2 inhibitor 41*, UBC9 SUMO inh 2, IMP-1 inh 22*, VIM-2 inh confirm 47*, TEM-1 counter -6 and IMP-1 inh conf 48*.
For COc1ccccc1N1CCN(C(=O)CSc2nnc3c4ccccc4n(CC(=O)O)c3n2)CC1 the results were NALP1 inh 31, Mot1-301 SUMO -6, FID counter -33, VIM-2 inhibitor 3, UBC9 SUMO inh 15 and IMP-1 inh -1.
O=C(CSc1nnc(-c2ccc(O)cc2)n1-c1ccccc1)CC(=O)Nc1ccccc1 was read as NALP1 inh 6, Mot1-301 SUMO -5, FID counter -18, VIM-2 inhibitor 16*, UBC9 SUMO inh 26, IMP-1 inh 7.9*, VIM-2 inh confirm 0, TEM-1 counter -5 and IMP-1 inh conf -3.
`O=C(COc1cccc(Cl)c1)N/N=C\c1cc2ccccc2nc1Cl` gave NALP1 inh 51, Mot1-301 SUMO -6, FID counter 0, VIM-2 inhibitor -3, UBC9 SUMO inh 2 and IMP-1 inh -2.
Screening CC1(C)Oc2ccc(C(=O)NN)cc2NC1=O returned NALP1 inh 2, Mot1-301 SUMO 86, FID counter -9, VIM-2 inhibitor -1, UBC9 SUMO inh -13 and IMP-1 inh -4.
Screening CN(C)c1ccc(/C=C/C(=O)c2cc(Cl)ccc2O)cc1 returned NALP1 inh 17, Mot1-301 SUMO 6, FID counter -2, VIM-2 inhibitor 15*, UBC9 SUMO inh 17, IMP-1 inh 20*, VIM-2 inh confirm 24*, TEM-1 counter 35* and IMP-1 inh conf 22*.
`COc1ccc(-c2cc(=O)oc3c(C)c(OCC(=O)NCCCn4ccnc4)ccc23)cc1` gave NALP1 inh 8, Mot1-301 SUMO -4, FID counter 18, VIM-2 inhibitor 19*, UBC9 SUMO inh 28, IMP-1 inh 38*, VIM-2 inh confirm 26*, TEM-1 counter -4 and IMP-1 inh conf 32*.
Screening CN(/N=C/c1ccc(N(C)C)cc1)C1=NS(=O)(=O)c2ccccc21 returned NALP1 inh 6, Mot1-301 SUMO 127, FID counter -11, VIM-2 inhibitor 52*, UBC9 SUMO inh 30, IMP-1 inh 24*, VIM-2 inh confirm 29*, TEM-1 counter 14* and IMP-1 inh conf 24*.

Source: PubChem BioAssay (several laboratories)
